Measured values of several laboratories.
Each line is one published result; the experiments were not run side by side.
Medium: plasma

The half-life of `C[C@@H](Nc1cc(F)cc(F)c1)c1cc(C(=O)N(C)C)cc2c(=O)cc(N3CCOCC3)oc12` is reported as 6.23 h (human; oral; 240 mg; single dose, patients).
`CO[C@@H]1[C@H](OC(=O)N2CC(CCN3CCOCC3)C2)CC[C@]2(CO2)[C@H]1[C@@]1(C)O[C@@H]1CC=C(C)C` gave a half-life of 0.47 h (human; subcutaneous; 3.6 mg; single dose, healthy volunteers).
`COc1ccc([C@@H]2CN(C(=O)[C@@H](O)CO)C[C@@]2(C)[C@@H](C)O)cc1OC1CN(c2ccc(C)cn2)C1` has a half-life of 12.1 h (human; oral; 40 mg; single dose, healthy volunteers).
`CC(C)n1cc(C#N)c2cc(-n3cc(C(=O)O)cn3)ccc21` gave a half-life of 5.1 h (human; oral; 10 mg; single dose, fasted, healthy volunteers).
`COCCOc1cnc2ccn([C@H](C)c3nnc4c(F)cc(-c5cnn(C)c5)cn34)c(=O)c2c1` has a half-life of 9.1 h (human; oral; 100 mg; multiple doses, once daily, patients).
`CO[C@H]1CC[C@H](N2C(=O)CNc3ncc(-c4ccc(C(C)(C)O)nc4)nc32)CC1` has a half-life of 4.86 h (human; oral; 45 mg; patients).
With `CC(C)(Sc1ccncc1-c1ccc(C#N)c2ccccc12)C(=O)O` the half-life was 9.51 h (male human; oral; 40 mg; single dose, fasted, healthy volunteers).
With `Cn1cc(-c2ccc(S(=O)(=O)[C@@H]3C[C@@H](C(=O)NC4(C#N)CC4)N(C(=O)C4(C(F)(F)F)CC4)C3)c(C(F)(F)F)c2)cn1` the half-life was 5.69 h (human; oral; 3 mg; single dose, fasted, healthy volunteers).
`c1cnc2ccc(Nc3nc(NC4CC4)c4nc[nH]c4n3)cc2c1` gave a half-life of 2 h (human; oral; 50 mg/m²; patients).
`CC(C)(O)c1ccccc1-c1ccc2[nH]c(/C=C/c3ccc(C(F)(F)F)cc3)nc2c1` has a half-life of 63 h (male human; oral; 120 mg; single dose, fasted, healthy volunteers).
The half-life of `COc1cc(C(=O)NC2CCN(C)CC2)c(F)cc1Nc1ncc(C(F)(F)F)c(Oc2cccc3c2C(=O)N(C)C3)n1` is reported as 18.9 h (human; oral; 100 mg; multiple doses, once daily, patients).
